Reference: ChEMBL document CHEMBL4049426, “Identification of the Clinical Candidate (R)-(1-(4-Fluorophenyl)-6-((1-methyl-1H-pyrazol-4-yl)sulfonyl)-4,4a,5,6,7,8-hexahydro-1H-pyrazolo[3,4-g]isoquinolin-4a-yl)(4-(trifluoromethyl)pyridin-2-yl)methanone (CORT125134): A Selective Glucocorticoid Receptor (GR) Antagonist” (J Med Chem, 2017)

Tests used:
[1] = Cmax in monkey plasma at 20 mg/kg, po measured up to 24 hrs by LC/MS analysis; format: ADME, organism-based, Macaca mulatta; design: dose 20 mg/kg, route oral; settings: rhesus monkey
Summary of the method: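 Monkey i.v./p.o. study: oral 20mg/kg in 10% DMSO, 0.1% Tween 80, 0.5% hydroxypropylmethylcellulose in water; i.v. dose 1mg/kg.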

progesterone receptor = molecular target: T1, progesterone receptor (Homo sapiens, UniProt P06401); test: Inhibition of radioligand binding to progesterone receptor (unknown origin) at 1 uM relative to control
T1 sequence (P06401 whole entry): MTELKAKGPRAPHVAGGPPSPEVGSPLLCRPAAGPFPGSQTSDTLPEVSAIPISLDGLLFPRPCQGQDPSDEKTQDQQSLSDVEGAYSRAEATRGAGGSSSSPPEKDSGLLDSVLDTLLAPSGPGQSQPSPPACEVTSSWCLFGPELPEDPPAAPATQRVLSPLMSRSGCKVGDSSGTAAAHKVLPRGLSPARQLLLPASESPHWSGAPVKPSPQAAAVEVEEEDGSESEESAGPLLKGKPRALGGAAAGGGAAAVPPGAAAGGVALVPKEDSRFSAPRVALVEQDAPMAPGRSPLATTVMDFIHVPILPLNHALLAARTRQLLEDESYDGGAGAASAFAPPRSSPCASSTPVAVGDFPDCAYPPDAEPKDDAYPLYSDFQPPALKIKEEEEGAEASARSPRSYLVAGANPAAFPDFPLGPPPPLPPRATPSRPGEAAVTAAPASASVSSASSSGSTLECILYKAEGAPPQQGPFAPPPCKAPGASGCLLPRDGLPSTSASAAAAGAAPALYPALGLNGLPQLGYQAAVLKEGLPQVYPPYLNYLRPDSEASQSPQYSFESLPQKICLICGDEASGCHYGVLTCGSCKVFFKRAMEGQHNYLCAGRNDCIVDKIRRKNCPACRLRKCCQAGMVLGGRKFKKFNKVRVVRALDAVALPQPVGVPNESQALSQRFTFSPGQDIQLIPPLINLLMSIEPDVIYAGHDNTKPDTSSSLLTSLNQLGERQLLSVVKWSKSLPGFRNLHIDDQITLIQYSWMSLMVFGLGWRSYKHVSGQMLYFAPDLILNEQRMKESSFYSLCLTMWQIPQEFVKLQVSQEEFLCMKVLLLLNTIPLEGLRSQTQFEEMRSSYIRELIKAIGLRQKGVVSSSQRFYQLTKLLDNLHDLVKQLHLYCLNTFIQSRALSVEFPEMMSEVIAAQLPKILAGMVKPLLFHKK

[2] = Protein binding in monkey plasma; format: ADME, cell-free, Macaca mulatta; settings: rhesus monkey, read-out: PPB (converted)
Cytochrome P450 1A2 = molecular target: T2, Cytochrome P450 1A2 (Homo sapiens, UniProt P05177); test: Time-dependent inhibition of CYP1A2 (unknown origin); format: ADME
T2 sequence (P05177 whole entry): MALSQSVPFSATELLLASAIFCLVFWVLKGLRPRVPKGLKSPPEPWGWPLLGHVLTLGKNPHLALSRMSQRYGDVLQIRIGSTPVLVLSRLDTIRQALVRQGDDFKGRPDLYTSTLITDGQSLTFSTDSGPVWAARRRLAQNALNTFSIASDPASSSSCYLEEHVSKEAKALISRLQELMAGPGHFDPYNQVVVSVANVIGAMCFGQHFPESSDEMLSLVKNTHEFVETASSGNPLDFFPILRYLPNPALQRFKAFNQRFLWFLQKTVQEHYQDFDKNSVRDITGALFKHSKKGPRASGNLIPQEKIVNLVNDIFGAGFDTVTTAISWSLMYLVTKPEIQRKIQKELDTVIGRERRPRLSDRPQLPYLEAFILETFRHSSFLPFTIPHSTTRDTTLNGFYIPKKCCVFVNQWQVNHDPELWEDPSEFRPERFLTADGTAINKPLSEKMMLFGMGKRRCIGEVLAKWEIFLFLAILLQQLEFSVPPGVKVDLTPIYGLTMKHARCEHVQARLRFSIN

Cytochrome P450 2C9 = Cytochrome P450 2C9 (Homo sapiens, UniProt P11712); test: Time-dependent inhibition of CYP2C9 (unknown origin); format: ADME
Cytochrome P450 2C9, sequence (P11712 whole entry): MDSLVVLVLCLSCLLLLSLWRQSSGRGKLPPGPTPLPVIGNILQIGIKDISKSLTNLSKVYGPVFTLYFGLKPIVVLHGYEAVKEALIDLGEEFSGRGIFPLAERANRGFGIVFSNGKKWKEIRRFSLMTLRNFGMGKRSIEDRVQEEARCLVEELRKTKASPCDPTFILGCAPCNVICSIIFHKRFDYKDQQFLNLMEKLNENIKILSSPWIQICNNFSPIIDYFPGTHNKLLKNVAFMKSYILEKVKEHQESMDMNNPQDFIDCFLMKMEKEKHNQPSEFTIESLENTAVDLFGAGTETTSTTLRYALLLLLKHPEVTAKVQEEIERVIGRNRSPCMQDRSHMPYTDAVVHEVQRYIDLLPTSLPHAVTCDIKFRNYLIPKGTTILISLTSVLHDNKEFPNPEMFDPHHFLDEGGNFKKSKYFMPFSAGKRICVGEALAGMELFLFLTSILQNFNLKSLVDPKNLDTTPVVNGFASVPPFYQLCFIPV

Cn1cc(S(=O)(=O)N2CCC3=Cc4c(cnn4-c4ccc(F)cc4)C[C@]3(C(=O)c3cc(C(F)(F)F)ccn3)C2)cn1 [RELACORILANT]
Cmax [1]: 1140 ng/mL | inhibition at 1 µM (progesterone receptor): < 10% | fraction unbound [2]: 0.011 | TDI (Cytochrome P450 1A2): Not Active | TDI (Cytochrome P450 2C9): Not Active
